Assay results collected from several papers.
Each line is one published result; the experiments were not run side by side.
Target: Casein kinase II subunit alpha (CSNK2A1, Homo sapiens, UniProt P68400)

| SMILES | test | setting | remaining binding |
| --- | --- | --- | --- |
| O=C1NC(c2ccccn2)Sc2ccccc21 (stereo not drawn) | cell-free assay, competition with immobilised ligand | 1 µM | 61% |
| CC1CCCN1c1nccc(-c2cnn3ncccc23)n1 (stereo not drawn) | binding | 1 µM | 90% |
| CC(=O)N1CCC(c2ccc(C(=O)NC(=N)N)cc2C(F)(F)F)CC1 | cell-free assay, competition with immobilised ligand | 1 µM | 95% |
| O=C(c1ccc(Nc2ncc(Cl)c(-c3ccc(Cl)s3)n2)cc1)N1CCC(N2CCCC2)CC1 | binding, competition with immobilised ligand | 1 µM | 0.9% |
| C[C@@H](c1ccc(-n2cnc3c(N)ncnc32)cc1)N1CCc2nn(C)c(Cc3ccccc3)c2C1=O | binding, competition with immobilised ligand | 0.1 µM | 73% |
| O=C(NCCCN1CCOCC1)c1ccc(Nc2nccc(-c3cc4ccccc4s3)n2)cc1 | binding, competition with immobilised ligand | 1 µM | 37% |
| Nc1ncc2c(n1)-c1c([nH]c3ccc(C#CC4CC4)cc13)CCCC2 | binding, competition with immobilised ligand | 1 µM | 79% |
| CN(C)c1nccc(-c2cnn3ncccc23)n1 | binding | 1 µM | 39% |
| COc1cnc(Nc2cccc(S(N)(=O)=O)c2)nc1N1CCN(c2ccccc2)C(=O)C1 | binding, competition with immobilised ligand | 1 µM | 68% |
| F[C@@H]1CCN(c2nccc(-c3cnn4ncccc34)n2)C1 | binding | 1 µM | 58% |
| O=C(c1ccc(Nc2ncc(Cl)c(-c3cc4ccccc4s3)n2)cc1)N1CCC(N2CCCC2)CC1 | binding, competition with immobilised ligand | 1 µM | 0.9% |
| CCC(=O)N[C@H]1CC[C@@H](C(=O)N(C)c2ccc(-c3nc4ccccc4o3)cc2)C1 | cell-free assay, competition with immobilised ligand | 1 µM | 74% |
| CN(C)c1nccc(-c2cnc3ncccn23)n1 | binding | 1 µM | 47% |
| COc1ncc2cc3ccccc3nc2c1C#N | cell-free assay, competition with immobilised ligand | 5 µM | 92% |
| N[C@H]1CCN(c2nccc(-c3cnn4ncccc34)n2)C1 | binding | 1 µM | 89% |
| N#CC1(c2ccccn2)CCN(Cc2cc(C(=O)N3CCCC3)c(=O)n3ccccc23)CC1 | cell-free assay, competition with immobilised ligand | 1 µM | 100% |
| COc1ccnn2ncc(-c3ccnc(N(C)C)n3)c12 | binding | 1 µM | 74% |
| Cn1nc(C(F)(F)F)cc1-c1cnc(N2CCc3cc(S(=O)(=O)Nc4c(F)cc(Cl)cc4F)cc(N4CCCC4=O)c32)nc1 | cell-free assay, competition with immobilised ligand | 1 µM | 65% |
| COc1cnc(Nc2cccc(S(N)(=O)=O)c2)nc1N1CCN(c2ccccc2)CC1 | binding, competition with immobilised ligand | 1 µM | 71% |
| CN(C(=O)c1ccccc1)c1cc(N(C)c2ccc3c(c2)CCc2ccc(C(=O)NCCN4CCOCC4)cc2C3=O)ccc1F | cell-free assay, competition with immobilised ligand | 1 µM | 100% |
| O=C(Nc1c[nH]nc1C(=O)NC1CCNCC1)c1cc(F)cc(F)c1 | binding, competition with immobilised ligand | 1 µM | 100% |
